{"source": "ChEMBL document CHEMBL1154352", "about": "“Toll-like receptor 7 selective synthetic oligoribonucleotide agonists: synthesis and structure-activity relationship studies” (J Med Chem, 2009)", "key": {"PBMC [1]": {"system": "PBMC", "experiment": "Immunomodulatory activity in human PBMC assessed as induction of IL12 after 24 hrs", "format": "functional, cell-based", "summary_of_the_method": "(§1)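 Human PBMCs plated at 5 × 10^6 cells/mL; compounds dissolved in PBS added at various concentrations, 37 °C for 24 h. Supernatant cytokines/chemokines quantified with human Luminex multiplex kit.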"}, "PBMC [2]": {"system": "PBMC", "experiment": "Immunomodulatory activity in human PBMC assessed as induction of TNFalpha after 24 hrs", "format": "functional, cell-based", "summary_of_the_method": "as §1"}, "PBMC [3]": {"system": "PBMC", "experiment": "Immunomodulatory activity in human PBMC assessed as induction of IL1-beta after 24 hrs", "format": "functional, cell-based", "summary_of_the_method": "as §1"}, "PBMC [4]": {"system": "PBMC", "experiment": "Immunomodulatory activity in human PBMC assessed as induction of MCP1 after 24 hrs", "format": "functional, cell-based", "summary_of_the_method": "as §1"}, "PBMC [5]": {"system": "PBMC", "experiment": "Immunomodulatory activity in human PBMC assessed as induction of MIP1beta after 24 hrs", "format": "functional, cell-based", "summary_of_the_method": "as §1"}, "Mus musculus [6]": {"system": "Mus musculus", "experiment": "Immunomodulatory activity in wild-type C57BL/6 mouse assessed as induction of IL12 release at 10 mg/kg, sc after 2 hrs by ELISA", "format": "functional, organism-based", "parameters": "dose 10 mg/kg", "summary_of_the_method": "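Female C57BL/6 wild-type mice, 5–8 weeks old, n=3; compounds given subcutaneously at 10 or 25 mg/kg. Retro-orbital blood at 2 h; serum cytokines by mouse Luminex multiplex or IL-12 ELISA.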"}, "Mus musculus [7]": {"system": "Mus musculus", "experiment": "Immunomodulatory activity in TLR9 knockout C57BL/6 mouse assessed as induction of IL12 release at 10 mg/kg, sc after 2 hrs by ELISA", "format": "functional, organism-based", "parameters": "dose 10 mg/kg", "summary_of_the_method": "(§2)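 Male 8-week-old TLR9-/-, TLR7-/- or MyD88-/- mice on C57BL/6 background, n=3; single subcutaneous 10 mg/kg dose. Blood collected 2 h later by retro-orbital bleeding; serum IL-12 by ELISA.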"}, "Mus musculus [8]": {"system": "Mus musculus", "experiment": "Immunomodulatory activity in TLR7 knockout C57BL/6 mouse assessed as induction of IL12 release at 10 mg/kg, sc after 2 hrs by ELISA", "format": "functional, organism-based", "parameters": "dose 10 mg/kg", "summary_of_the_method": "as §2"}}, "note": "The source made the active and inactive calls. The rule behind the calls is not given here."}
{"smiles": "Nc1ccn([C@@H]2O[C@H](COP(=O)(S)O[C@H]3[C@@H](O)[C@H](n4cnc5c(N)ncnc54)O[C@@H]3CO)[C@@H](OP(=O)(S)OC[C@H]3O[C@@H](n4ccc(=O)[nH]c4=O)[C@H](O)[C@@H]3OP(=O)(S)OC[C@H]3O[C@@H](n4ccc5c(=O)[nH]c(N)nc54)[C@H](O)[C@@H]3OP(=O)(S)OC[C@H]3O[C@@H](n4ccc(N)nc4=O)[C@H](O)[C@@H]3OP(=O)(S)OC[C@H]3O[C@@H](n4ccc5c(=O)[nH]c(N)nc54)[C@H](O)[C@@H]3OP(=O)(S)OC[C@H]3O[C@@H](n4cnc5c(N)ncnc54)[C@H](O)[C@@H]3OP(=O)(S)OC[C@H]3O[C@@H](n4ccc5c(=O)[nH]c(N)nc54)[C@H](O)[C@@H]3OP(=O)(S)OC[C@H]3O[C@@H](n4ccc(N)nc4=O)[C@H](O)[C@@H]3OP(=O)(S)OC[C@H]3O[C@@H](n4ccc(=O)[nH]c4=O)[C@H](O)[C@@H]3OP(=O)(S)OC[C@H]3O[C@@H](n4ccc(=O)[nH]c4=O)[C@H](O)[C@@H]3OP(=O)(S)OCC(O)COP(=O)(S)O[C@H]3[C@@H](O)[C@H](n4ccc(=O)[nH]c4=O)O[C@@H]3COP(=O)(S)O[C@H]3[C@@H](O)[C@H](n4ccc(=O)[nH]c4=O)O[C@@H]3COP(=O)(S)O[C@H]3[C@@H](O)[C@H](n4ccc(N)nc4=O)O[C@@H]3COP(=O)(S)O[C@H]3[C@@H](O)[C@H](n4ccc5c(=O)[nH]c(N)nc54)O[C@@H]3COP(=O)(S)O[C@H]3[C@@H](O)[C@H](n4cnc5c(N)ncnc54)O[C@@H]3COP(=O)(S)O[C@H]3[C@@H](O)[C@H](n4ccc5c(=O)[nH]c(N)nc54)O[C@@H]3COP(=O)(S)O[C@H]3[C@@H](O)[C@H](n4ccc(N)nc4=O)O[C@@H]3COP(=O)(S)O[C@H]3[C@@H](O)[C@H](n4ccc5c(=O)[nH]c(N)nc54)O[C@@H]3COP(=O)(S)O[C@H]3[C@@H](O)[C@H](n4ccc(=O)[nH]c4=O)O[C@@H]3COP(=O)(S)O[C@H]3[C@@H](O)[C@H](n4ccc(N)nc4=O)O[C@@H]3COP(=O)(S)O[C@H]3[C@@H](O)[C@H](n4cnc5c(N)ncnc54)O[C@@H]3CO)[C@H]2O)c(=O)n1", "note": "(stereo partly drawn)", "values": [{"measurement": "Activity", "setting": "PBMC [1]", "value": "Dose-dependent effect"}, {"measurement": "Activity", "setting": "PBMC [2]", "value": "Dose-dependent effect"}, {"measurement": "Activity", "setting": "PBMC [3]", "value": "Dose-dependent effect"}, {"measurement": "Activity", "setting": "PBMC [4]", "value": "Dose-dependent effect"}, {"measurement": "Activity", "setting": "PBMC [5]", "value": "Dose-dependent effect"}, {"measurement": "Activity", "setting": "Mus musculus [6]", "value": "Active"}, {"measurement": "Activity", "setting": "Mus musculus [7]", "value": "Active"}, {"measurement": "Activity", "setting": "Mus musculus [8]", "value": "inactive"}]}
